# Test results: ChEMBL document CHEMBL5678815 (Clin Cancer Res, 2017)
# The source made the active and inactive calls. No cut-off for these calls is given here.
# Assays:
# [1] = biological target: Mast/stem cell growth factor receptor Kit (Homo sapiens) (UniProt P10721); test: Inhibition of human KIT assessed as remaining activity at 1 uM by ATP-competition binding assay relative to control
# Outline: (§1)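 Single-point profiling at 1μM in an ATP-site-dependent competition binding assay across a panel of 395 human kinases, including mutant forms. The read-out is kinase binding signal in the presence of test agent, expressed as inhibition relative to the control signal. This screen assessed noncovalent binding interactions.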
# [2] = biological target: Mitogen-activated protein kinase kinase kinase 20 (Homo sapiens) (UniProt Q9NYL2); test: Inhibition of human ZAK assessed as remaining activity at 1 uM by ATP-competition binding assay relative to control
# Outline: (§2)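 Single-concentration (1 μM) screen in an ATP-site-dependent competition binding assay (KINOMEscan, outsourced) covering 395 human kinases, mutants included. Non-covalent binding was read as the remaining signal relative to the control signal.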
# [3] = biological target: Calcium/calmodulin-dependent protein kinase type 1D (Homo sapiens) (UniProt Q8IU85); test: Inhibition of human CAMK1D assessed as remaining activity at 1 uM by ATP-competition binding assay relative to control
# Outline: (§3)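 KINOMEscan ATP-site-dependent competition binding panel of 395 human kinases, with compound tested at 1 μM. Binding is reported as remaining signal relative to control.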
# [4] = biological target: Serine/threonine-protein kinase pim-3 (Homo sapiens) (UniProt Q86V86); test: Inhibition of human PIM3 assessed as remaining activity at 1 uM by ATP-competition binding assay relative to control; outline: as §2
# [5] = biological target: Uncharacterized serine/threonine-protein kinase SBK3 (Homo sapiens) (UniProt P0C264); test: Inhibition of human SgK110 assessed as remaining activity at 1 uM by ATP-competition binding assay relative to control; outline: as §2
# [6] = biological target: Serine/threonine-protein kinase PAK 2 (Homo sapiens) (UniProt Q13177); test: Inhibition of human PAK2 assessed as remaining activity at 1 uM by ATP-competition binding assay relative to control; outline: as §1
# [7] = biological target: AP2-associated protein kinase 1 (Homo sapiens) (UniProt Q2M2I8); test: Inhibition of human AAK1 assessed as remaining activity at 1 uM by ATP-competition binding assay relative to control; outline: as §3
# [8] = biological target: SRSF protein kinase 2 (Homo sapiens) (UniProt P78362); test: Inhibition of human SRPK2 assessed as remaining activity at 1 uM by ATP-competition binding assay relative to control; outline: as §2
# CLL mononuclear cell = test: Antileukemic activity against human CLL mononuclear cells xenografted NSG mouse assessed as reduction in splenic tumor burden at 0.3 mg/ml preadministered with compound via drinking water and measured after 3 weeks by flow cytometry analysis; type: functional, cell-based
# Outline: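 Primary CLL patient mononuclear cells (1 × 10^8 per mouse) engrafted into NSG mice on day 0 after busulfan priming on day −1. Vehicle or drug was given in drinking water from day −1. Mice were killed 3 weeks after engraftment; spleens homogenized, filtered and RBC-lysed; whole blood collected. Six patients, 2–5 mice per patient; paired t-test per patient.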
# [9] = biological target: Serine/threonine-protein kinase PRP4 homolog (Homo sapiens) (UniProt Q13523); test: Inhibition of human PRP4 assessed as remaining activity at 1 uM by ATP-competition binding assay relative to control; outline: as §2
# [10] = biological target: Mitogen-activated protein kinase kinase kinase 4 (Homo sapiens) (UniProt Q9Y6R4); test: Inhibition of human MAP3K4 assessed as remaining activity at 1 uM by ATP-competition binding assay relative to control; outline: as §1
# [11] = biological target: Homeodomain-interacting protein kinase 4 (Homo sapiens) (UniProt Q8NE63); test: Inhibition of human HIPK4 assessed as remaining activity at 1 uM by ATP-competition binding assay relative to control; outline: as §1
# [12] = biological target: Dual specificity protein kinase CLK2 (Homo sapiens) (UniProt P49760); test: Inhibition of human CLK2 assessed as remaining activity at 1 uM by ATP-competition binding assay relative to control; outline: as §3
# [13] = biological target: Ephrin type-A receptor 8 (Homo sapiens) (UniProt P29322); test: Inhibition of human EPHA8 assessed as remaining activity at 1 uM by ATP-competition binding assay relative to control; outline: as §1
# [14] = biological target: Serine/threonine-protein kinase B-raf (Homo sapiens) (UniProt P15056); test: Inhibition of human BRAF assessed as remaining activity at 1 uM by ATP-competition binding assay relative to control; outline: as §3
# [15] = biological target: Cyclin-dependent kinase 16 (Homo sapiens) (UniProt Q00536); test: Inhibition of human PCTK1 assessed as remaining activity at 1 uM by ATP-competition binding assay relative to control; outline: as §1
# [16] = biological target: Macrophage colony-stimulating factor 1 receptor (Homo sapiens) (UniProt P07333); test: Inhibition of human CSF1R assessed as remaining activity at 1 uM by ATP-competition binding assay relative to control; outline: as §3
# [17] = biological target: Tyrosine-protein kinase JAK1 (Homo sapiens) (UniProt P23458); test: Inhibition of human JAK1 JH2 domain assessed as remaining activity at 1 uM by ATP-competition binding assay relative to control; outline: as §1
# [18] = biological target: Calcium/calmodulin-dependent protein kinase type IV (Homo sapiens) (UniProt Q16566); test: Inhibition of human CAMK4 assessed as remaining activity at 1 uM by ATP-competition binding assay relative to control; outline: as §3
# [19] = biological target: Receptor tyrosine-protein kinase erbB-4 (Homo sapiens) (UniProt Q15303); test: Inhibition of human ERBB4 at <100 nM by ATP-Competition Binding Assay
# [20] = biological target: Dual specificity protein kinase CLK1 (Homo sapiens) (UniProt P49759); test: Inhibition of human CLK1 assessed as remaining activity at 1 uM by ATP-competition binding assay relative to control; outline: as §3
# [21] = In vivo inhibition of BCR signaling in female […] mouse assessed as B-cell function at 25 mg/kg, po administered for 24 hrs and measured after stimulation with anti-IgM for 18 h by flow cytometry analysis relative to control; type: functional, Splenocyte; design: scale not given: the % may be the effect or the level left
# Outline: (§4)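 Female C57BL/6 mice (5/group) received vehicle or 25 mg/kg drug by oral gavage at time zero, with spleens taken at time points from 3 to 24 h. Splenocytes were stimulated ex vivo with goat anti-mouse IgM at 10μg/mL for 18 h at 37°C in 5% CO2, then Fc-blocked and stained for CD19 plus CD69, CD86 or phospho-S6(S235/236), with 7-AAD to exclude dead cells. Read-out was flow cytometry on >5,000 gated CD19+ cells, compared with vehicle.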
# [22] = tested on: Hepatocyte growth factor receptor (Homo sapiens), P08581 [M1250T]; test: Inhibition of human MET M1250T mutant assessed as remaining activity at 1 uM by ATP-competition binding assay relative to control; outline: as §1
# [23] = biological target: 3-phosphoinositide-dependent protein kinase 1 (Homo sapiens) (UniProt O15530); test: Inhibition of human PDPK1 assessed as remaining activity at 1 uM by ATP-competition binding assay relative to control; outline: as §1
# [24] = biological target: Casein kinase I isoform epsilon (Homo sapiens) (UniProt P49674); test: Inhibition of human CSNK1E assessed as remaining activity at 1 uM by ATP-competition binding assay relative to control; outline: as §3
# Splenocyte = test: In vivo inhibition of BCR signaling in female […] mouse assessed as change in phospho-S6 expression at 25 mg/kg, po administered and measured after stimulation with anti-IgM for 18 h by flow cytometry analysis; type: functional, organism-based; outline: as §4
# Receptor tyrosine-protein kinase erbB-4 (Homo sapiens), sequence (Q15303 whole entry): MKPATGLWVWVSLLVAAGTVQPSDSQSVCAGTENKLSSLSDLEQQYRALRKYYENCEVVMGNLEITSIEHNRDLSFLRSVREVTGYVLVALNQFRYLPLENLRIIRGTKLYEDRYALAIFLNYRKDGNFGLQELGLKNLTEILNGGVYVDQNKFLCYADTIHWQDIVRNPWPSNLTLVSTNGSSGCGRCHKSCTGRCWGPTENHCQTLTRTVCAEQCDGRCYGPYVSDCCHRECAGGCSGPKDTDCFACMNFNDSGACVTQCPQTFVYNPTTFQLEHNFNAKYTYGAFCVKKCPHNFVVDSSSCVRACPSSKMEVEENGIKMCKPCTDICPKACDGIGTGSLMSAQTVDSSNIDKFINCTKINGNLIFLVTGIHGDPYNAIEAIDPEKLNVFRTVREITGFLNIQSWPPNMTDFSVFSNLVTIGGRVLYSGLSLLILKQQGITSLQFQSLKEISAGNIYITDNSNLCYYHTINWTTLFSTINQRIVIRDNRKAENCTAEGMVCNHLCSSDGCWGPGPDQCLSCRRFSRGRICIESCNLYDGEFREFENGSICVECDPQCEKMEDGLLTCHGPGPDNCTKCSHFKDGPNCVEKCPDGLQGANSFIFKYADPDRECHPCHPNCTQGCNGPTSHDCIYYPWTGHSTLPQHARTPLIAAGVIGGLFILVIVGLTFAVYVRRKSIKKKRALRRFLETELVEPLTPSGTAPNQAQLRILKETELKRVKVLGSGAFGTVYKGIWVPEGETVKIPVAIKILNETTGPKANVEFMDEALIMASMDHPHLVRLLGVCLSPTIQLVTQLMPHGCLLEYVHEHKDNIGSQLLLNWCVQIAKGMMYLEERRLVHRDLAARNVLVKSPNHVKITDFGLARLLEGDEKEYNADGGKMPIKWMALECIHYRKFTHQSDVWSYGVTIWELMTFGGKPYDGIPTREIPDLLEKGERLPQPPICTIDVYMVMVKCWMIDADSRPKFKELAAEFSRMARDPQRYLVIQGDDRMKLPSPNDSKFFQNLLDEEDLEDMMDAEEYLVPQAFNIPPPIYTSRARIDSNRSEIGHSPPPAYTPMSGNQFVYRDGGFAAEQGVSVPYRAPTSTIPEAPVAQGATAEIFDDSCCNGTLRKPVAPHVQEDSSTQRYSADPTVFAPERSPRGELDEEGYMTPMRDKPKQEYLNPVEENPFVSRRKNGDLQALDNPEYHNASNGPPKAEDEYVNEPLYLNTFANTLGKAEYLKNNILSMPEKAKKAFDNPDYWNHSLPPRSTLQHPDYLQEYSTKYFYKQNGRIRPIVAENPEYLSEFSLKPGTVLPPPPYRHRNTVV
# AP2-associated protein kinase 1 (Homo sapiens), sequence (Q2M2I8 whole entry, looked up): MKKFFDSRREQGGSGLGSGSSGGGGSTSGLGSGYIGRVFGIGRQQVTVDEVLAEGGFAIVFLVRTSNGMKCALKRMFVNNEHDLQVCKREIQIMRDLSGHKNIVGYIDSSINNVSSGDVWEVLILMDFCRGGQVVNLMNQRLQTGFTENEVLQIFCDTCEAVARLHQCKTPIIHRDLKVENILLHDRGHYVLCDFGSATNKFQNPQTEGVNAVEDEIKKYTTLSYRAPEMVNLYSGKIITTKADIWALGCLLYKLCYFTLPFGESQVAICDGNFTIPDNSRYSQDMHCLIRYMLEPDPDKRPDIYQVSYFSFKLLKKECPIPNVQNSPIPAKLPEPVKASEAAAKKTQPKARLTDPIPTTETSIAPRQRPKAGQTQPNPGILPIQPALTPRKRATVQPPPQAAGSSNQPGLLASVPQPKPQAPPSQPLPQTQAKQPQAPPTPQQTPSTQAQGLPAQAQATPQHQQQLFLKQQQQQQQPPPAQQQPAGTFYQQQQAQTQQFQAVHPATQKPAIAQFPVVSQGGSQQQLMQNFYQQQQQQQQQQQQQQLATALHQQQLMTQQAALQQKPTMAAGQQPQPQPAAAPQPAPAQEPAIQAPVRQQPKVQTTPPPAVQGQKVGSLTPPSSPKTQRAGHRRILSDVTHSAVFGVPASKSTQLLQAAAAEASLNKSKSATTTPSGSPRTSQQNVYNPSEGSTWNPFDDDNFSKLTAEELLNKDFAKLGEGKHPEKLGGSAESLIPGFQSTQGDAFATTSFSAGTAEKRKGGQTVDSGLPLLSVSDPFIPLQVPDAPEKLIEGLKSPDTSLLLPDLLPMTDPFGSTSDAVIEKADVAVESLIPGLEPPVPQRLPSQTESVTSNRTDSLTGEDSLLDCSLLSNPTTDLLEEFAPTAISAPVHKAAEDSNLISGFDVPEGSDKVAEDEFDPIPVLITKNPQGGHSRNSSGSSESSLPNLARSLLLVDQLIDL
# Mitogen-activated protein kinase kinase kinase 4 (Homo sapiens), sequence (Q9Y6R4 whole entry): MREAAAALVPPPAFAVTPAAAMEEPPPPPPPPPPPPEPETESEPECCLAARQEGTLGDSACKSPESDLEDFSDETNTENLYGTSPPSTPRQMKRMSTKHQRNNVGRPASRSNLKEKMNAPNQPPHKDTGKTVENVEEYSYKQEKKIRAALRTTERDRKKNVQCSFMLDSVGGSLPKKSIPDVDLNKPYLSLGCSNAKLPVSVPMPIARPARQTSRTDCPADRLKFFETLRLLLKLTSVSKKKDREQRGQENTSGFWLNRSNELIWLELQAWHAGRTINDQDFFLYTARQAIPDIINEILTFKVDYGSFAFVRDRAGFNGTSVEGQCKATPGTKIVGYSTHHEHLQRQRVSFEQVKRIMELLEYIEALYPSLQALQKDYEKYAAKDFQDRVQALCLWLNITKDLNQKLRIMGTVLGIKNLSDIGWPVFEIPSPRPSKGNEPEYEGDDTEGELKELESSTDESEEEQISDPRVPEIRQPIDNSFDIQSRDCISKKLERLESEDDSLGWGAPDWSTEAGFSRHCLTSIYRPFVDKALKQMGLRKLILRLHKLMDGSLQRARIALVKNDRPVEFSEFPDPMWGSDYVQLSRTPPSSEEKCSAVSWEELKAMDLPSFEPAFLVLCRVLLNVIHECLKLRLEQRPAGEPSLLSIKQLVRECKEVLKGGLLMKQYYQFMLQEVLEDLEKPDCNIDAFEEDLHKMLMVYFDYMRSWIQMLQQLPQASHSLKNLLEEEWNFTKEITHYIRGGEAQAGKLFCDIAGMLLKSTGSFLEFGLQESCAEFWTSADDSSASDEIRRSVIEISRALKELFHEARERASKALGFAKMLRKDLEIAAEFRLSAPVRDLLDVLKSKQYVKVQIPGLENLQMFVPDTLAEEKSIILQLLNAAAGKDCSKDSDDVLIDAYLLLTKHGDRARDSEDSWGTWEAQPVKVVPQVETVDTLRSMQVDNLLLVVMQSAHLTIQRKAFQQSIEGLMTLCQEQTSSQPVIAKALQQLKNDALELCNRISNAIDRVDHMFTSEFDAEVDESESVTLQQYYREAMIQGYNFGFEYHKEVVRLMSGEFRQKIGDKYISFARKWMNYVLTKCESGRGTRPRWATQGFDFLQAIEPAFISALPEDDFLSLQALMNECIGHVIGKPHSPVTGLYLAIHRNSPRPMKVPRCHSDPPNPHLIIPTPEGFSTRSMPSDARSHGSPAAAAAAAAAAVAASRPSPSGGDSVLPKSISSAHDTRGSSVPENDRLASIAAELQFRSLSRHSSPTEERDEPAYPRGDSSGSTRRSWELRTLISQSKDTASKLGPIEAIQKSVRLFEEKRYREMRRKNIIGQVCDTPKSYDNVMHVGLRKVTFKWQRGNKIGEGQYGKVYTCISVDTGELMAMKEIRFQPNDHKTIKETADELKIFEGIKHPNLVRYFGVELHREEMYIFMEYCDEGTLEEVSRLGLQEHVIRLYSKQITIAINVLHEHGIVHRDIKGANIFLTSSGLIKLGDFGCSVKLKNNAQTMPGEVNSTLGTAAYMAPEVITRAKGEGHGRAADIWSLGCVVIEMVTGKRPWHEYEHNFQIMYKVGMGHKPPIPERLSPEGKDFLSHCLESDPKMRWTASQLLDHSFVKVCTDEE
# SRSF protein kinase 2 (Homo sapiens), sequence (P78362 whole entry, looked up): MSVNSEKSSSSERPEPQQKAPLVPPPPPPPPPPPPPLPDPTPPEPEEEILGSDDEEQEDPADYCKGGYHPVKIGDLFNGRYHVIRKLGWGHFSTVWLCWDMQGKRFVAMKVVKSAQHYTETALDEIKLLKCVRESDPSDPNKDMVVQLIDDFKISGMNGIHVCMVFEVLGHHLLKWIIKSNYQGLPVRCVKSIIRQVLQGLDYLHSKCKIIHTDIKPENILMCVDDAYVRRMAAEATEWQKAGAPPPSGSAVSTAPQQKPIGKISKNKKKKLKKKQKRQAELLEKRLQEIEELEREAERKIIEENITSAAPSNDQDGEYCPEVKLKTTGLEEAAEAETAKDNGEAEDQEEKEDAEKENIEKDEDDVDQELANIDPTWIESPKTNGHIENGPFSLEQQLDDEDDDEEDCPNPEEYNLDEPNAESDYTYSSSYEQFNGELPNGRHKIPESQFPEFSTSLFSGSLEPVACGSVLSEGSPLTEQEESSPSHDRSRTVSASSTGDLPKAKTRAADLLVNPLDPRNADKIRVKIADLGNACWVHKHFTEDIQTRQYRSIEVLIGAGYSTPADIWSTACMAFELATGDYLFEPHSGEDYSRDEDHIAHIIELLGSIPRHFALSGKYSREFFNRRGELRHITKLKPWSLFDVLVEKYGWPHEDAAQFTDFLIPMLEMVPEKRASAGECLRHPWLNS
# Uncharacterized serine/threonine-protein kinase SBK3 (Homo sapiens), sequence (P0C264 whole entry): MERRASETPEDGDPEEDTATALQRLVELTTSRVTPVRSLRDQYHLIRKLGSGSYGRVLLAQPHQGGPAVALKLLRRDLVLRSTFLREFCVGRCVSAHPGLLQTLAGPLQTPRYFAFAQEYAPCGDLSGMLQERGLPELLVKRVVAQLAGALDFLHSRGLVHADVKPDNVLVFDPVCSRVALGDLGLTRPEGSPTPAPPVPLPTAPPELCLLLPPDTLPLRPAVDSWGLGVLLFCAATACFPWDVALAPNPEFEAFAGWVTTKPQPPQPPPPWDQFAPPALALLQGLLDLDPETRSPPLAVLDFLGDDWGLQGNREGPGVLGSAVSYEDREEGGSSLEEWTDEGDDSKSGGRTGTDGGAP
smiles,measurement,setting,value
CC#CC(=O)N1CCC[C@H]1c1nc(-c2ccc(C(=O)Nc3ccccn3)cc2)c2c(N)nccn12 [ACALABRUTINIB],Activity,[1],84%
same,Activity,[2],84%
same,Activity,[3],98%
same,Activity,[4],84%
same,Activity,[5],90%
same,Activity,[6],78%
same,Activity,[7],86%
same,Activity,[8],85%
same,Activity,CLL mononuclear cell,Active
same,Activity,[9],86%
same,Activity,[10],86%
same,Activity,[11],88%
same,Activity,[12],94%
same,Activity,[13],91%
same,Activity,[14],64%
same,Activity,[15],100%
same,Activity,[16],84%
same,Activity,[17],71%
same,Activity,[18],91%
same,inhibition,[19],Active
same,Activity,[20],94%
same,Activity,[21],~70%
same,Activity,[22],90%
same,Activity,[23],67%
same,Activity,[24],90%
same,Activity,Splenocyte,Active
